Key:
Conditions in all cases: Homo sapiens
[1] = system: HT-29; assay: Growth inhibition of HT29 cells at 100 uM; values are per cent of control
[2] = system: LoVo; assay: Growth inhibition of LoVo cells at 100 uM; values are per cent of control
[3] = system: NCI-H460; assay: Growth inhibition of NCI-H460 cells at 100 uM; values are per cent of control
[4] = system: LoVo; assay: Growth inhibition of LoVo cells; assay type: functional
In short: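 LoVo human colon cancer cells were screened by the NCI standard anticancer protocol. Percentage cell growth was read after initial treatment at 100 µM. Follow-up testing used 10, 1.0, 0.1 and 0.01 µM. GI50 was the concentration giving 50% inhibition of cell growth.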

Structure (SMILES)	growth, % of control at 100 µM [1] [%]	growth, % of control at 100 µM [2] [%]	growth, % of control at 100 µM [3] [%]	GI50 [4] [µM]	CC50 ([4]; read-out: LC50 (the source's name)) [µM]
CC(=O)Nc1ccsc1C#CC(C)(C)O	90	78	56		
Cc1ccc(C#Cc2cccs2)cc1	83	83	68		
C(#Cc1cccs1)COc1ccccc1	63	47	88		
CC(C)(O)C#Cc1cccs1	95	78	105		
O=[N+]([O-])c1ccc(OCC#Cc2cccs2)cc1	44	26	48	47.5	100

— ChEMBL document CHEMBL1146170, “Facile synthesis of substituted thiophenes via Pd/C-mediated sonogashira coupling in water” (2006)
